Results: article PMC7881813 (The Indian Journal of Medical Research, 2020)

Experiments:
EAC cells = experiment: In vivo IC50 determination in EAC cells by trypan blue dye exclusion; details: Mus musculus, 24 h, read-out: IC50 (50 per cent lethality of EAC cells) in vivo
MCF-7 cells [1] = experiment: MTT assay for IC50 determination, MCF-7; assay type: cell-based; details: Homo sapiens, MCF7, read-out: IC50 for MCF-7
MDA-MB-231 cells [2] = experiment: MTT assay for IC50 determination, MDA-MB-231; assay type: cell-based; details: Homo sapiens, MDA-MB-231, read-out: IC50 for MDA-MB-231
normal murine fibroblast = experiment: MTT cytotoxicity on normal mouse fibroblast; assay type: cell-based; details: xanthones up to highest concentration, cisplatin at 20 μM, XD at 1 and 5 μM
EAC-bearing mice [3] = experiment: Haematological parameters of EAC-bearing mice; assay type: in vivo, mouse; details: for Effect on haematological counts (in words): respective IC50 dosage; for Hb / Platelets / RBC / WBC: treatment at IC50 dose, mean±SD n=6
How it was run: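 Female Swiss albino mice (7–8 wk) inoculated intraperitoneally with 1×10⁶ EAC cells on day 0, then treated on days 1–10. After 4 h fasting, heparinised cardiac blood collected. Haemoglobin by Sahli's method; RBC, WBC and platelets on an automated haematology analyser. Mean±SD, six mice per group.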

EAC-bearing mice [4] = experiment: Hepatotoxicity and kidney toxicity parameters of EAC-bearing mice; assay type: in vivo, mouse; details: treatment at IC50 dosage; for ALP / ALT / AST / Creatinine / Urea: EAC-bearing mice, mean±SD n=6
EAC-bearing mice [5] = experiment: Survivability study; assay type: in vivo, mouse; details: respective IC50 dosages, n=10
How it was run: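 EAC-bearing mice (1×10⁶ cells intraperitoneally), ten per group, treated beginning 24 h after inoculation. Survival days recorded. ILS% = (T−C)/C×100, with T the survival days of treated mice and C those of untreated mice. Kaplan–Meier survival analysis.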

[6] = system: liver cytosol of EAC-bearing mice; experiment: Antioxidative enzymes and LPO in liver cytosol of EAC-bearing mice; assay type: in vivo, mouse
How it was run: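 Liver from female Swiss albino mice bearing intraperitoneal EAC. After 15 days of treatment: GST in liver cytosol, rise in A340 with CDNB substrate, as CDNB-GSH conjugate formed per min per mg protein. GPx in post-mitochondrial fraction, fall in A340 after H₂O₂ addition, as nmol NADPH used per min per mg protein. Mean±SD, six per group.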

normal mice = experiment: Chronic toxicity study with therapeutic dosage of XD; assay type: in vivo, mouse; details: 8 μM, oral, 40 days, data not shown
How it was run: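 Normal mice dosed orally with XD for 40 days; controls got 0.9% saline. After 4 h fasting, blood drawn by cardiac puncture, clotted, spun at 2000×g for 15 min, serum held at −20°C. ALT, ALP, urea and creatinine measured on an automated clinical chemistry analyser.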

[7] = system: EAC, MCF-7 and MDA-MB-231 cells; experiment: Intracellular ROS generation; assay type: cell-based; details: XD at respective IC50 (8.1, 1 and 5 μM), in vivo and in vitro, vs untreated
normal fibroblast = experiment: Intracellular ROS generation; assay type: cell-based, mouse; details: treatment with 50 μM
MCF-7 cells [8] = experiment: Comet assay, MCF-7 cells; assay type: cell-based, human; details: MCF-7, XD 1 μM
How it was run: (§1)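 Alkaline comet assay, about 10⁴ cells/slide in 1% low-melt agarose over normal agarose, capped with 0.5% low-melt agarose. Lysis overnight at 4°C (2.5 M NaCl, 100 mM Na₂-EDTA, 10 mM Tris, 1% Triton X-100, 10% DMSO, pH 10.0). Electrophoresis at pH 13.1, 30 min, 300 mA, 20 V. Tris neutralisation, ethidium bromide staining. Per cent damaged cells among 150–200 scored per slide.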

MDA-MB-231 cells [9] = experiment: Comet assay, MDA-MB-231 cells; assay type: cell-based, human; details: MDA-MB-231, XD 5 μM
How it was run: as §1

[10] = system: normal cells (fibroblast); experiment: Comet assay, normal fibroblast; assay type: cell-based, mouse; details: highest dose of 40 μM
How it was run: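 Mouse fibroblasts treated with XD 24 h after seeding and harvested 48 h later. Alkaline comet assay: cells in low-melt agarose layers, overnight lysis at 4°C at pH 10.0, electrophoresis at pH 13.1 for 30 min (300 mA, 20 V), neutralisation, ethidium bromide stain. Fluorescence microscopy; damaged-cell per cent and tail length from 150–200 cells per slide.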

[11] = system: EAC, MCF-7 and MDA-MB-231 cells; experiment: DNA fragmentation assay; assay type: cell-based; details: XD at respective IC50 dosage (8.1, 1 and 5 μM)
[12] = system: EAC, MCF-7 and MDA-MB-231 cells; experiment: Cell cycle phase distribution by flow cytometry; assay type: cell-based; details: 10 days of treatment in vivo and 48 h in vitro, vs control
How it was run: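 EAC cells taken from mice 10 days after daily XD dosing (days 1–10 after intraperitoneal inoculation with 1×10⁶ cells), PBS-washed and haemocytometer-counted. […] Cell-cycle distribution, including SubG0, by flow cytometry. Repeated at least three times.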

[13] = system: EAC, MCF-7 and MDA-MB-231 cells; experiment: TUNEL assay; assay type: cell-based; details: in vivo and in vitro models, vs control
How it was run: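 EAC cells recovered from the peritoneum of mice after 10 days of XD dosing, PBS-washed, smeared and fixed in 4% paraformaldehyde. MCF-7 and MDA-MB-231 cells grown on coverslips and fixed in paraformaldehyde. Fluorescein in situ cell-death (TUNEL) kit used per manufacturer; positive cells imaged by fluorescence microscopy at ×20.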

Bax:Bcl-2 = experiment: Western blot Bax:Bcl-2 ratio; assay type: cell-based; details: EAC, MCF-7 and MDA-MB-231 cells, XD-treated vs control
How it was run: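 Whole-cell extracts prepared from control and XD-treated EAC, MCF-7 and MDA-MB-231 cells. Bax and Bcl-2 immunoblotted and the Bax:Bcl-2 ratio calculated. EAC cells came from mice dosed on days 1–10 after intraperitoneal tumour inoculation. Repeated at least three times, mean±SD.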

[14] = EAC-bearing mice, XD-treated 8.1 µM

Q: Which IC50 (EAC cells) does the source give for COc1cc(O)c2c(=O)c3c(O)ccc(O)c3oc2c1 [XD, 1,5,8-trihydroxy-3-methoxyxanthone] here?
A: 8.1 µM

Q: And the IC50 (MCF-7 cells [1])?
A: 1 µM

Q: And the IC50 (MDA-MB-231 cells [2])?
A: 5 µM

Q: And the “Effect on normal murine fibroblast” value (normal murine fibroblast)?
A: without affecting the normal cells

Q: And the “Effect on haematological counts (in words)” value (EAC-bearing mice [3])?
A: lower WBC and platelet counts back to normal level

Q: What about the Hb (EAC-bearing mice [3]) of the same molecule?
A: 10 ± 2 g/dL

Q: And the Platelets (EAC-bearing mice [3])?
A: 341±8 10^3/µl

Q: And the RBC (EAC-bearing mice [3])?
A: 5.05±0.5 10^6/µl

Q: What about the WBC (EAC-bearing mice [3]) of the same molecule?
A: 17.2±0.2 10^3/µl

Q: What about the ALP (EAC-bearing mice [4]) of the same molecule?
A: 57.2±2 IU/l

Q: What about the ALT (EAC-bearing mice [4]) of the same molecule?
A: 79±2 IU/l

Q: And the AST (EAC-bearing mice [4])?
A: 205±5 IU/l

Q: And the Creatinine (EAC-bearing mice [4])?
A: 0.7 ± 0.09 mg/dL

Q: And the Urea (EAC-bearing mice [4])?
A: 41 ± 8 mg/dL

Q: What about the “Liver and kidney toxicity parameters in tumour-bearing mice” value (EAC-bearing mice [4]; compared to normal mice) of the same molecule?
A: almost back to normal

Q: And the “Increase in life span of tumour-bearing mice (ILS%)” value (shortened to “Increase in life span … (ILS%)”) (EAC-bearing mice [5])?
A: 140%

Q: What about the CAT ([6]; Drug control group) of the same molecule?
A: 0.4±0.06 units/mg

Q: What about the GPx ([6]; Drug control group) of the same molecule?
A: 8.28 ± 0.6 nmol/mg

Q: What about the GSH ([6]; Drug control group) of the same molecule?
A: 2.6 ± 0.3 nmol/mg

Q: What about the GST ([6]; Drug control group) of the same molecule?
A: 8 ± 0.6 nmol/mg

Q: And the LPO ([6]; Drug control group)?
A: 1.6 ± 0.09 mol/mg

Q: And the SOD ([6]; Drug control group)?
A: 17±6 units/mg

Q: What about the GPx [6, 14] of the same molecule?
A: 9.9 ± 2 nmol/mg

Q: What about the GSH [6, 14] of the same molecule?
A: 5.72 ± 1 nmol/mg

Q: And the GST [6, 14]?
A: 15 ± 5 nmol/mg

Q: What about the LPO [6, 14] of the same molecule?
A: 1.8 ± 0.09 mol/mg

Q: And the SOD [6, 14]?
A: 35±0.8 units/mg

Q: What about the “Chronic toxicity (liver and kidney toxicity parameters)” value (normal mice) of the same molecule?
A: did not show any toxicity

Q: What about the ROS level [7] of the same molecule?
A: significantly (P<0.001) increased

Q: What about the “ROS generation in normal fibroblast” value (normal fibroblast) of the same molecule?
A: augmentation of ROS generation was not seen

Q: What about the “per cent of damaged cells (comet assay)” value (MCF-7 cells [8]) of the same molecule?
A: 65 per cent

Q: What about the “per cent of damaged cells (comet assay)” value (MDA-MB-231 cells [9]) of the same molecule?
A: 67 per cent

Q: And the “DNA damage in normal cells (comet assay)” value [10]?
A: no DNA damage was seen in normal cells

Q: And the DNA fragmentation [11]?
A: smearing pattern

Q: And the SubG0 population [12]?
A: significantly (P<0.001) increase

Q: What about the “Apoptosis by TUNEL assay” value [13] of the same molecule?
A: significant apoptosis

Q: What about the “intracellular Bax:Bcl-2 ratio” value (Bax:Bcl-2) of the same molecule?
A: significant (P<0.001) augmentation

Q: With N.N.[Cl][Pt][Cl] [Cisplatin, reference compound] as the molecule, how does the “Effect on haematological counts (in words)” value (EAC-bearing mice [3]) read?
A: lowering of RBC, Hb and platelets

Q: What about the Hb (EAC-bearing mice [3]) of the same molecule?
A: 2.1 ± 0.4 g/dL

Q: And the Platelets (EAC-bearing mice [3])?
A: 200±2 10^3/µl

Q: And the RBC (EAC-bearing mice [3])?
A: 2.7±0.6 10^6/µl

Q: And the WBC (EAC-bearing mice [3])?
A: 35.8±0.8 10^3/µl

Q: What about the “Increase in life span … (ILS%)” value (EAC-bearing mice [5]) of the same molecule?
A: 36.36%

Q: How did the IC50 (EAC cells) turn out when COc1cc(O)c2c(=O)c3c(OC)ccc(OC)c3oc2c1 [XC, 1-hydroxy-3,5,8-trimethoxyxanthone] was run?
A: 32.4 µM

Q: What about the IC50 (MCF-7 cells [1]) of the same molecule?
A: 8 µM

Q: And the IC50 (MDA-MB-231 cells [2])?
A: 25 µM

Q: And the Hb (EAC-bearing mice [3])?
A: 7.9 ± 0.9 g/dL

Q: What about the Platelets (EAC-bearing mice [3]) of the same molecule?
A: 441±2 10^3/µl

Q: What about the RBC (EAC-bearing mice [3]) of the same molecule?
A: 5.75±0.2 10^6/µl

Q: And the WBC (EAC-bearing mice [3])?
A: 27.2±0.8 10^3/µl

Q: What about the ALP (EAC-bearing mice [4]) of the same molecule?
A: 106±2 IU/l

Q: And the ALT (EAC-bearing mice [4])?
A: 85±5 IU/l

Q: And the AST (EAC-bearing mice [4])?
A: 355±9 IU/l

Q: What about the Creatinine (EAC-bearing mice [4]) of the same molecule?
A: 1.2 ± 0.09 mg/dL

Q: And the Urea (EAC-bearing mice [4])?
A: 79 ± 8 mg/dL

Q: What about the “Increase in life span … (ILS%)” value (EAC-bearing mice [5]) of the same molecule?
A: 81%

Q: For COc1cc(O)c2c(=O)c3c(O)ccc(OC)c3oc2c1 [XB, 1,8-dihydroxy-3,5-dimethoxyxanthone], which IC50 (EAC cells) is on record?
A: 48.5 µM

Q: What about the IC50 (MCF-7 cells [1]) of the same molecule?
A: 25 µM

Q: And the IC50 (MDA-MB-231 cells [2])?
A: 30 µM

Q: And the Hb (EAC-bearing mice [3])?
A: 7.4 ± 0.5 g/dL

Q: And the Platelets (EAC-bearing mice [3])?
A: 596±4 10^3/µl

Q: And the RBC (EAC-bearing mice [3])?
A: 4.75±0.3 10^6/µl

Q: What about the WBC (EAC-bearing mice [3]) of the same molecule?
A: 24.6±0.6 10^3/µl

Q: And the ALP (EAC-bearing mice [4])?
A: 160±5 IU/l

Q: What about the ALT (EAC-bearing mice [4]) of the same molecule?
A: 93±4 IU/l

Q: What about the AST (EAC-bearing mice [4]) of the same molecule?
A: 335±8 IU/l

Q: And the Creatinine (EAC-bearing mice [4])?
A: 1.1 ± 0.09 mg/dL

Q: And the Urea (EAC-bearing mice [4])?
A: 67 ± 8 mg/dL

Q: What about the “Increase in life span … (ILS%)” value (EAC-bearing mice [5]) of the same molecule?
A: 63%

Q: What does the source list for COc1cc(O)c2c(=O)c3c(OC)c(OC)ccc3oc2c1 [XA, 1-hydroxy-3,7,8-trimethoxyxanthone]?
A: IC50 (EAC cells): 48.5 µM; IC50 (MCF-7 cells [1]): 30 µM; IC50 (MDA-MB-231 cells [2]): 50 µM; Hb (EAC-bearing mice [3]): 7.5 ± 0.8 g/dL; Platelets (EAC-bearing mice [3]): 456±3 10^3/µl; RBC (EAC-bearing mice [3]): 4.15±0.4 10^6/µl; WBC (EAC-bearing mice [3]): 30.8±0.6 10^3/µl; ALP (EAC-bearing mice [4]): 103±3 IU/l; ALT (EAC-bearing mice [4]): 91±3 IU/l; AST (EAC-bearing mice [4]): 350±1 IU/l; Creatinine (EAC-bearing mice [4]): 1.7 ± 0.09 mg/dL; Urea (EAC-bearing mice [4]): 71 ± 8 mg/dL; Increase in life span of tumour-bearing mice (ILS%) (EAC-bearing mice [5]): 45%
